Screening data from PubChem BioAssay.
Only some compounds are listed: those with a hit (about 0.85% of all), similar ones and a draw of the others.
V1aR counter = agonists of human V1a receptor, primary screen, counter-screen for OXTR agonist project, fluorescence, CHO-V1R cells; Vasopressin V1a receptor (Homo sapiens), P37288; Fluo-8 calcium fluorescence, agonist mode; 0% DMSO, 100% 3 nM vasopressin; activation, % at 3 µM; hit rate 0.25% among 320,000; AID 2797, 2010;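 active = activation above the mean activation of all tested compounds plus 3 SD, per screening run, cut at about 20% in these data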;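 also: signal is peak over basal fluorescence ratio across a 100 second FLIPR read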
Target sequence (P37288 whole entry, looked up): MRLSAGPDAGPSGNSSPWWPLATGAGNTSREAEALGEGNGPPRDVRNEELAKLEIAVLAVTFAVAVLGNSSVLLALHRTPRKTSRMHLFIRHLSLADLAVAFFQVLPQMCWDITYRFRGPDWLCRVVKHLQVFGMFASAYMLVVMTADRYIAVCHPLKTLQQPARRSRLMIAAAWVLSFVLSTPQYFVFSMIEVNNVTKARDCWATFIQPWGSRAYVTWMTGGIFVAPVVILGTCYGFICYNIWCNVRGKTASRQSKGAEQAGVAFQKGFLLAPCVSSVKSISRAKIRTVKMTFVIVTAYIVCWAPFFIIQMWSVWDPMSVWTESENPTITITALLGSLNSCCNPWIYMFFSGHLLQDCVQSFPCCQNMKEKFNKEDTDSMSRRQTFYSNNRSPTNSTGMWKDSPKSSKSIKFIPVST
OXTR agonist = human OXTR agonists, primary screen, fluorescence, CHO-OTR cells, Fluo-8 calcium; Oxytocin receptor (Homo sapiens), P30559; Fluo-8 calcium fluorescence; normalized: DMSO 0%, oxytocin 100%; activation, % at 3 µM; hit rate 0.32% among 320,000; AID 2435, 2010;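 active = activation above the mean of all tested compounds plus 3 SD, cutoff set per screening run, cut at about 20% in these data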;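 also: peak over basal fluorescence ratio from a 100 s FLIPR kinetic read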
Target sequence (P30559 whole entry, looked up): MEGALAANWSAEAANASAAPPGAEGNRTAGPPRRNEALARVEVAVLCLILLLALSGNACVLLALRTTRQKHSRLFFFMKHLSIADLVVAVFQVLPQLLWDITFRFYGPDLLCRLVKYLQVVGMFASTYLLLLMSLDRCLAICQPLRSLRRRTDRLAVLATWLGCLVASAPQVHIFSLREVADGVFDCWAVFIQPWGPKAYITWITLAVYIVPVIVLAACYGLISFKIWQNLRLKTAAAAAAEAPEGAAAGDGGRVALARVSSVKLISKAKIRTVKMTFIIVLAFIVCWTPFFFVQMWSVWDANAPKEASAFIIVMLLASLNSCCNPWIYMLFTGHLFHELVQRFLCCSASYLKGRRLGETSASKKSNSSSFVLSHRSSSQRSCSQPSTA
zfTRPN1 agonist = zebrafish TRPN1 channel agonists, primary screen, cell-based, HEK293, calcium fluorescence; transient receptor potential cation channel N1 (TRPN1/NompC), Danio rerio; activation, % at 3 µM; HEK293 zebrafish TRPN1-YFP, Fluo-8 calcium fluorescence; 100% = response to 87 µM carbachol; AID 1424, 2008; hit rate 0.18% among 220,000;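 active = activation above its plate's cutoff, the mean activation of test wells on that plate plus 3 SD, cut at about 19% in these data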;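 also: 0% = DMSO alone and 100% = 87 µM carbachol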
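Material: zebrafish TRPN1-YFP in HEK293 cells. Doses: one dose of 3 µM, 0.3% DMSO. Incubation: dye 1 h 37 °C plus 30 min RT. Measured by: intracellular calcium fluorescence with Fluo-8.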
OXTR potentiate = human OXTR potentiators, primary screen, fluorescence, CHO-OTR cells, Fluo-8 calcium; activation, % at 3 µM; hit rate 0.061% among 320,000; Fluo-8 calcium fluorescence, potentiator mode; 0% = oxytocin EC15, 100% = EC100; Oxytocin receptor (Homo sapiens), P30559;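 active = activation above that plate's cutoff, the mean activation of tested compounds plus 3 SD, cut at about 6.6% in these data, passing the limit was not always enough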;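 also: 100% uses oxytocin at 75 nM as the full agonist control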
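System: human OTR in CHO cells / Also added: sub-maximal oxytocin, roughly EC15 / Control set: EC15 oxytocin low, 75 nM oxytocin high / Schedule: 6 min compound pre-incubation at room temperature, 100 s kinetic read / Compound: single-point 3.0 µM / Replication: singlicate / Technique: Fluo-8 calcium dye fluorescence / Read-out basis: % activation of max/min ratio relative to oxytocin controls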
TRPML3 ag = human TRPML3 channel agonists, primary screen, cell-based, HEK293 TRPML3-YFP, Fluo-8 calcium fluorescence, 3 µM. 100% = the carbachol control signal. activation, % at 3 µM. hit rate 0.29% among 220,000. AID 1448, 2008;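 active = activation above its plate's cutoff, the mean activation of the plate's test wells plus 3 SD, cut at about 12% in these data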;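 also: 0% = DMSO only wells and 100% = carbachol wells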
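system = HEK293 cells stably carrying human TRPML3-YFP | doses = one concentration, 3 µM nominal, 0.3% DMSO | timing = dye loading 1 h 37 °C then 30 min ambient, 125 s read | detection = Fluo-8 calcium dye fluorescence, ex 470-495, em 515-575 nm | benchmarks = high control carbachol 87 µM, low control DMSO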
CRFBP-R2 agonist = agonists of CRF-BP/CRF-R2 complex, primary screen, cell-based, HEK293, calcium dye fluorescence, uHTS. calcium dye fluorescence (FLIPR); percent of saturating CRF peptide response. hit rate 0.46% among 350,000. activation, % at 13.2 µM. CRF-binding protein / CRF receptor 2 complex (human);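 active = activation of at least 50%, plus an integration ratio under a set limit after plate pattern correction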;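 also: plate controls were neutral control wells without compound for no effect and CRF at EC100 for full effect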
* = called active by the depositor; x = no result shown.

SMILES | V1aR counter | OXTR agonist | zfTRPN1 agonist | OXTR potentiate | TRPML3 ag | CRFBP-R2 agonist
C[n+]1cc(C(=O)N2CCCCC2)ccc1/C=C/c1c[nH]c2ccccc12 | 4.5 | 7.1 | 4.4 | -7.7 | 3.8 | 79.0*
COC(=O)c1ccc(NC(=O)Nc2cccc(F)c2)cc1 | 13.5 | 13.0 | 19.4* | -15.5 | 9.7 | 21.4
CNc1nnc(SCC(=O)c2cc(C)n(C3CC3)c2C)s1 | 0.7 | -0.6 | x | -1.1 | x | -0.2
Clc1cccc(Cl)c1-c1nnc2cccc(Cl)n12 | 0.6 | 0.2 | 1.4 | -1.8 | 0.7 | 0.1
Cc1nn(C(C)C(=O)Nc2ccccc2Cl)c(=O)c2nn(-c3ccccc3)c(C)c12 (configuration not stated) | 0.7 | -0.7 | x | -0.1 | x | 0.1
CCN1/C(=C\C=C(C(C)=O)C(C)=O)Sc2ccccc21 | 13.1 | 8.4 | 14.0 | -7.0 | 7.4 | 80.9*
Cc1ccc(CSC(Nc2ccc(F)cc2)=C(C#N)C#N)cc1 | 8.8 | 8.8 | 25.3* | -6.4 | 14.9* | 51.0*
Cc1ccc([C@H]2C[C@@H](O)[C@H](n3cc(-c4ccc(F)cc4)nn3)CN2C(=O)C2CCCCC2)cc1 | x | x | x | x | x | 0.1
CCOCCCNc1nc2c(C)cccn2c(=O)c1/C=C1\SC(=S)N(C(C)CC)C1=O (configuration not stated) | 5.6 | 13.0 | 19.9* | -13.0 | 7.9 | 109.0*
NC(=O)C1CC2(C1)CC(C(N)=O)C2 (configuration not stated) | x | x | x | x | x | -2.2
Cc1ccc(S(=O)(=O)Nc2ccc(C(=O)N3CCCC3)cc2)cc1 | 1.0 | -0.4 | x | -3.9 | x | -0.7
Fc1cccc(Cl)c1-c1nnc2ccc(C(F)(F)F)cn12 | 0.2 | 0.0 | 1.3 | -5.8 | -0.7 | 50.1*
CC(C)CCN1C(Nc2ccccc2)=NC[C@@H]1CC(C)C | 1.3 | 1.1 | x | 1.2 | x | -1.5
CCOC(=O)C(N=Nc1nn[nH]n1)C(C)=O (configuration not stated) | x | x | x | x | x | 2.6
O=c1oc2c3c4c(cc2c(C(F)(F)F)c1CCN1CCOCC1)CCCN4CCC3 | 33.0* | 33.9* | 19.9* | -11.7 | 10.5 | 708.1
O=C(Nc1cc(S(=O)(=O)N2CCCCC2)ccc1Cl)c1ccccc1NS(=O)(=O)c1ccc(F)cc1 | 6.6 | 10.4 | 19.4* | -10.4 | 13.4* | 47.2
Cc1nn(-c2ccc(C(=O)O)cc2)c2c1C(=O)CC(C)(C)C2 | 0.9 | 1.1 | 1.4 | -5.3 | 0.3 | -2.7
Cc1cccc2cc3c(N)c(C#N)sc3nc12 | 3.7 | 3.3 | 1.8 | -4.4 | 0.9 | 20.1
O=C1c2cccc3c(O)ccc(c23)C(=O)N1Cc1ccccc1 | 344.6* | 302.2* | 146.2* | -22.4 | 120.4* | 247.9
CCCCCCNC(=O)OC12CN(C(=O)OC(C)C)N(C(=O)OC(C)C)CC1(O)CN(S(=O)(=O)c1ccc(C)cc1)C2 (configuration not stated) | x | x | x | x | x | 1.9
CC(=O)Oc1ccc(C2=Cc3ccc(OC(C)=O)cc3OC2C)cc1 (configuration not stated) | x | x | x | x | x | 0.2
Cc1nnsc1C(=O)N/N=C/c1ccc2ccccc2c1O | 46.6* | 67.3* | 3.2 | -13.2 | 1.8 | 147.0*
CCOc1ccc(-c2c(C(=O)N/N=C/c3ccsc3)nnn2-c2nonc2N)cc1 | 20.9* | 29.1* | x | -9.4 | x | 0.3
Cc1ccc(C(=O)Nc2nc(-c3ccccn3)cs2)cc1S(=O)(=O)N1CCOCC1 | 4.5 | 3.9 | x | -4.5 | x | -0.3
O=C(Nc1cccc([N+](=O)[O-])c1)Nc1cccs1 | 9.6 | 17.1 | 19.7* | -38.3 | 13.3* | 14.8
SMILES | V1aR counter | OXTR agonist | zfTRPN1 agonist | OXTR potentiate | TRPML3 ag | CRFBP-R2 agonist
Cc1ccc(S(=O)(=O)N2CCN(C(C)C(=O)NCC(C)c3ccccc3)CC2)cc1 (configuration not stated) | 2.3 | 0.2 | x | -4.6 | x | -0.7
COC1=CC(=O)C(O)=C(CCCCCCC/C=C/CCCCCCCC2=C(O)C(=O)C=C(OC)C2=O)C1=O | -0.3 | -0.5 | x | 4.9 | x | -1.0
CCc1ccc2nc(N(CCCN(C)C)C(=O)c3ccc(S(=O)(=O)N4CCc5ccccc5C4)cc3)sc2c1 | 5.3 | 8.2 | x | -4.5 | x | 12.4
CCCN1CCc2c(sc(NC(=S)NC(=O)c3ccccc3)c2C#N)C1 | 15.5 | 15.8 | 4.0 | -8.2 | 4.4 | 148.0*
CCOc1ccc(Br)cc1S(=O)(=O)Nc1cccnc1 | 1.2 | 0.5 | x | -6.7 | x | 0.4
CCC(=O)N1CCc2cc(Br)cc(S(=O)(=O)NCc3ccccc3OC)c21 | 1.1 | -0.2 | x | -7.9 | x | -0.5
Clc1ccc(C2=CC(c3ccco3)n3ncnc3N2)cc1 (configuration not stated) | 11.7 | 7.8 | 0.4 | -11.2 | 0.4 | 348.7*
CCOC(=O)c1cc([N+](=O)[O-])sc1NC(=O)c1ccc(S(=O)(=O)N2CC3(C)CC2CC(C)(C)C3)cc1 (configuration not stated) | 1.2 | 0.4 | -0.6 | -2.6 | 0.5 | 152.4*
CC(=O)Nc1cccc2c1C(=O)N(c1ccccc1C)C2=O | -0.5 | -0.6 | -0.6 | -4.8 | -1.1 | 0.5
CCOC(=O)c1[nH]c(C)c(C(=O)OCc2ccccc2F)c1C | 0.9 | -1.1 | x | -6.0 | x | -0.7
CN(C)C(CNC1CC(C)(C)NC(C)(C)C1)c1cccc(F)c1 (configuration not stated) | 0.1 | -0.1 | x | -7.7 | x | 0.1
Cc1sc(NC(=O)c2sc3nc4c(C)cccc4cc3c2N)c(C#N)c1C | 7.7 | 13.8 | 0.4 | -6.5 | 0.2 | 88.3*
O=C(N/N=C/c1c(O)ccc2ccccc12)c1cccc(C(F)(F)F)c1 | 52.8* | 46.2* | 35.3* | -14.5 | 15.3* | 208.1*
Cc1ccc(C(=O)NCCOc2ccc(Cl)cc2)cc1 | -2.4 | -1.2 | x | 6.1 | x | 0.9
COc1ccc(N2CCN(C(CNC(=O)C(=O)NC3CCCC3)c3ccco3)CC2)cc1 (configuration not stated) | -0.1 | 1.0 | x | 6.8 | x | -0.5
CCC(C)Sc1ccc([C@H]2N[C@@](Cc3ccccc3)(C(=O)OC)[C@H]3C(=O)N(CC)C(=O)[C@@H]23)cc1OC (some centres not stated) | -0.4 | -1.1 | x | -3.2 | x | -0.3
Cc1ccc(NC(=O)c2ccccc2NS(=O)(=O)c2ccc(Cl)s2)cc1 | 8.7 | 14.5 | 26.8* | -11.6 | 12.9* | 64.6*
CCCC(=O)NC(=S)Nc1ccc(S(=O)(=O)Nc2ccc(OCC)cc2)cc1 | 12.6 | 16.9 | 9.6 | -12.4 | 4.5 | 54.7*
CC(=O)Nc1ccc(/C=N/N2C(=O)NC(C)(c3ccc(OC(F)F)cc3)C2=O)cc1 (configuration not stated) | 38.5* | 55.2* | 17.8 | -18.6 | 4.4 | 129.8*
CC1=NN(c2ccccc2)C(=O)/C1=C/N(C)C | -0.7 | 0.0 | 0.5 | -2.1 | 1.1 | -0.2
CC(C)N1CC=C2C(C#N)=C(N)C(C#N)(C#N)C(c3ccccc3)C2C1 (configuration not stated) | 5.1 | 4.5 | 3.9 | -6.3 | 1.3 | 89.5*
C[C@@H]1CN([C@@H](C)CO)C(=O)CCCn2cc(nn2)CO[C@H]1CN(C)S(=O)(=O)c1ccc2c(c1)OCCCO2 | x | x | x | x | x | -1.5
